Our source for the Incorporation and Km values is ChEMBL document CHEMBL1122239, “Synthesis and biological properties of new hexapeptide substrates for vitamin K dependent carboxylase. Evidence for X-Pro cis/trans amide bond interconversions in prothrombin precursor fragment 18-23” (J Med Chem, 1983).

Format in all cases: functional
Data set [1] has as its target T1, Vitamin K-dependent gamma-carboxylase (Rattus norvegicus) (UniProt O88496).
T1 sequence (whole entry): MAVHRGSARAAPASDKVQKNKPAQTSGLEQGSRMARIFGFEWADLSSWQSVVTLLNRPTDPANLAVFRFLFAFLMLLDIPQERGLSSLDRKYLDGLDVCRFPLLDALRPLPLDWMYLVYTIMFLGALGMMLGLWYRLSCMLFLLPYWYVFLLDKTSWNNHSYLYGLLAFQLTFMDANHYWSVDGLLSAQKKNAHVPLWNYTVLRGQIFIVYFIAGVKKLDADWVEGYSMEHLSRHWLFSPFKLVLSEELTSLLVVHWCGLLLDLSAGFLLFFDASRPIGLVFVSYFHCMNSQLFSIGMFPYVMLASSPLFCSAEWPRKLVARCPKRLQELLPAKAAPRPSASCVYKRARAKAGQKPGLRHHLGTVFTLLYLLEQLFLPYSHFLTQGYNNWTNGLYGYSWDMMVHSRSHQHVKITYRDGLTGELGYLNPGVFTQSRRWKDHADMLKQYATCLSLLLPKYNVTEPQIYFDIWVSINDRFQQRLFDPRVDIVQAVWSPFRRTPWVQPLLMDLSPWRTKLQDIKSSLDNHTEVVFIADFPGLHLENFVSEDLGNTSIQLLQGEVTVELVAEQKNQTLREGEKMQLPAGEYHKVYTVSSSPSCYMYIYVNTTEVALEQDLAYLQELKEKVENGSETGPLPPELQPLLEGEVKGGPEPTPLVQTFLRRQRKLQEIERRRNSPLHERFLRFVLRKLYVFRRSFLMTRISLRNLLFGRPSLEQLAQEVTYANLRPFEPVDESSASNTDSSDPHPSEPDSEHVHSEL
The data set is described as follows: Compound was evaluated as substrates for vitamin K dependent carboxylase and percent CO2 incorporation was determined at 0.25 mM concentrations. In short, it runs like this:
(§1)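 Vitamin K dependent carboxylase, which needs O2, reduced vitamin K and CO2, was given each hexapeptide directly as substrate at 0.25, 1, 4.25 or 5.5 mM. Carboxylation of Glu to Gla was reported as percent CO2 incorporation. The full assay procedure is given only by reference to earlier work.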

Data set [2] deals with T1, Vitamin K-dependent gamma-carboxylase (Rattus norvegicus). The data set can be described thus: Compound was evaluated as substrates for vitamin K dependent carboxylase and percent CO2 incorporation was determined at 1 mM concentrations. The method, boiled down:
as §1

A short description of data set [3]: Carboxylation of 0.25 mM Phe-Leu-Glu-Glu-Leu at a concentration of 1 mM. The method, boiled down:
(§2)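 Inhibition format: the hexapeptide was added at 1, 4.25 or 5.5 mM to a carboxylase reaction containing 0.25 mM H-Phe-Leu-Glu-Glu-Leu-OH as the reference substrate. Carboxylation of the pentapeptide was reported as a percentage. The detailed assay procedure is given only by reference to earlier work.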

Data set [4] addresses T1, Vitamin K-dependent gamma-carboxylase (Rattus norvegicus). The data set can be described thus: Compound was evaluated as substrates for vitamin K dependent carboxylase and percent CO2 incorporation was determined at 5.5 mM concentrations. In short, it runs like this: as §1
A short description of data set [5]: Carboxylation of 0.25 mM Phe-Leu-Glu-Glu-Leu at a concentration of 5.5 mM. In short, it runs like this: as §2
Data set [6] in a line: Carboxylation of 0.25 mM Phe-Leu-Glu-Glu-Leu at a concentration of 4.25 mM. In short, it runs like this: as §2
For data set [7], the target named is T1, Vitamin K-dependent gamma-carboxylase (Rattus norvegicus). The data set is described as follows: Compound was evaluated as substrates for vitamin K dependent carboxylase and percent CO2 incorporation was determined at 4.25 mM concentrations. In short, it runs like this: as §1
Substrate in data set [8]: CC(C)C[C@H](NC(=O)[C@@H](N)CC(N)=O)C(=O)N[C@@H](CCC(=O)O)C(=O)N[C@@H](CCCN=C(N)N)C(=O)N[C@@H](CCC(=O)O)C(=O)N[C@@H](CS)C(=O)O
The data set can be described thus: (§3) Compound was evaluated as substrates for vitamin K dependent carboxylase. The method, boiled down: as §1

Substrate in data set [9]: CC(C)C[C@H](NC(=O)[C@H](CC(N)=O)NC(=O)[C@H]1CSSC[C@H](NC(=O)[C@H](CCC(=O)O)NC(=O)[C@H](CCCN=C(N)N)NC(=O)[C@H](CCC(=O)O)NC(=O)[C@H](CC(C)C)NC(=O)[C@@H](N)CC(N)=O)C(=O)N[C@@H](CC(C)C)C(=O)N[C@H](CCC(=O)O)C(=O)N[C@@H](CCC(=O)O)C(=O)N2CCC[C@@H]2C(=O)N1)C(=O)N[C@@H](CCC(=O)O)C(=O)N[C@@H](CCCN=C(N)N)C(=O)N[C@@H](CCC(=O)O)C(=O)N[C@@H](CS)C(=O)O
The description is as §3. The method, boiled down: as §1

Substrate in data set [10]: CC(C)C[C@H](NC(=O)[C@H](CCC(=O)O)NC(=O)[C@H](CCC(=O)O)NC(=O)[C@H](CC(C)C)NC(=O)[C@@H](N)Cc1ccccc1)C(=O)O
The description is as §3. In short, it runs like this:
as §1

Substrate in data set [11]: CC(C)C[C@H]1NC(=O)[C@H](N)CSSC[C@@H](C(=O)O)NC(=O)[C@@H]2CCCN2C(=O)[C@@H](CCC(=O)O)NC(=O)[C@H](CCC(=O)O)NC1=O
The data set is described as follows: (§4) Compound was evaluated as substrates for vitamin K dependent carboxylase and percent CO2 incorporation was determined. In short, it runs like this: as §1

Substrate in data set [12]: COC(=O)[C@@H]1CSSC[C@@H](NC(C)=O)C(=O)N[C@H](CC(C)C)C(=O)N[C@@H](CCC(=O)O)C(=O)N[C@H](CCC(=O)O)C(=O)N2CCC[C@H]2C(=O)N1
The data set is described as §4. The method, boiled down: as §1

With `CC(C)C[C@H]1NC(=O)[C@H](N)CSSC[C@@H](C(=O)O)NC(=O)[C@@H]2CCCN2C(=O)[C@@H](CCC(=O)O)NC(=O)[C@H](CCC(=O)O)NC1=O`, the Incorporation came out at 7.5% in data set [1]; 7% in data set [2]; 98% in data set [3]; 8.7% in data set [4]; 78% in data set [5].
Regarding `CC(C)C[C@H]1NC(=O)[C@H](N)CSSC[C@@H](C(=O)O)NC(=O)[C@@H](C)NC(=O)[C@@H](CCC(=O)O)NC(=O)[C@H](CCC(=O)O)NC1=O`, the Incorporation came out at 63% in [1]; 83% in [6]; 59% in data set [7]; 60% in [2]; 94% in data set [3].
Take `COC(=O)[C@@H]1CSSC[C@@H](NC(C)=O)C(=O)N[C@H](CC(C)C)C(=O)N[C@@H](CCC(=O)O)C(=O)N[C@H](CCC(=O)O)C(=O)N2CCC[C@H]2C(=O)N1`: the Incorporation came out at 3.3% in data set [1]; 2.4% in data set [2]; 51% in [3]; 2.2% in data set [4]; 54% in [5].
In the case of `CC(C)C[C@H]1NC(=O)[C@H](N)CSSC[C@@H](C(=O)O)NC(=O)[C@H](C)NC(=O)[C@@H](CCC(=O)O)NC(=O)[C@H](CCC(=O)O)NC1=O`, the Incorporation in data set [1] was found to be 50%; in data set [6], 85%; in data set [7], 56%; in [2], 48%; in data set [3], 103%.
With `CC(C)C[C@H](NC(=O)[C@H](C)N)C(=O)N[C@@H](CCC(=O)O)C(=O)N[C@@H](CCC(=O)O)C(=O)N1CCC[C@@H]1C(=O)N[C@@H](C)C(=O)O`, the Incorporation in data set [1] is 14%; in data set [6], 134%; in data set [7] it was 24%; in data set [2], 16%; in data set [3], 99%.

B1: Vitamin K-dependent gamma-carboxylase (Rattus norvegicus), O88496 (protein)
chain: MAVHRGSARAAPASDKVQKNKPAQTSGLEQGSRMARIFGFEWADLSSWQSVVTLLNRPTDPANLAVFRFLFAFLMLLDIPQERGLSSLDRKYLDGLDVCRFPLLDALRPLPLDWMYLVYTIMFLGALGMMLGLWYRLSCMLFLLPYWYVFLLDKTSWNNHSYLYGLLAFQLTFMDANHYWSVDGLLSAQKKNAHVPLWNYTVLRGQIFIVYFIAGVKKLDADWVEGYSMEHLSRHWLFSPFKLVLSEELTSLLVVHWCGLLLDLSAGFLLFFDASRPIGLVFVSYFHCMNSQLFSIGMFPYVMLASSPLFCSAEWPRKLVARCPKRLQELLPAKAAPRPSASCVYKRARAKAGQKPGLRHHLGTVFTLLYLLEQLFLPYSHFLTQGYNNWTNGLYGYSWDMMVHSRSHQHVKITYRDGLTGELGYLNPGVFTQSRRWKDHADMLKQYATCLSLLLPKYNVTEPQIYFDIWVSINDRFQQRLFDPRVDIVQAVWSPFRRTPWVQPLLMDLSPWRTKLQDIKSSLDNHTEVVFIADFPGLHLENFVSEDLGNTSIQLLQGEVTVELVAEQKNQTLREGEKMQLPAGEYHKVYTVSSSPSCYMYIYVNTTEVALEQDLAYLQELKEKVENGSETGPLPPELQPLLEGEVKGGPEPTPLVQTFLRRQRKLQEIERRRNSPLHERFLRFVLRKLYVFRRSFLMTRISLRNLLFGRPSLEQLAQEVTYANLRPFEPVDESSASNTDSSDPHPSEPDSEHVHSEL
As to B1, the Km in [8] was 8 mM; in [9], 0.001 mM; in data set [10] it was 8 mM; in data set [11], 8 mM; in data set [12], 8 mM.

By Km is commonly meant the concentration of substrate that gives half-maximal velocity.
